Measured values published in ChEMBL document CHEMBL4316602, “Investigating the promiscuity of the chloramphenicol nitroreductase from Haemophilus influenzae towards the reduction of 4-nitrobenzene derivatives” (Bioorg Med Chem Lett, 2019).
Values belong to the compound of their own block, whether it stands above or below them.

What was measured:
Type in all cases: ADME
[1] = Substrate activity at recombinant Haemophilus influenzae Chloramphenicol nitroreductase expressed in Escherichia coli assessed as benzoic acid formation at 1 mM measured after 24 hrs at pH 8 under 37 degC by LC-MS analysis; details: pH 8, 24 h, 1000 µM
In short: (§1)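 50 mM Tris-HCl pH 8.0 holding 1 mM nitro compound, 5 µM CNR and 100 µM NADPH. NADPH is regenerated by 40 mM glucose plus 4 µM glucose dehydrogenase. Incubated 24 h at 37 °C, then extracted with EtOAc, dried, redissolved in MeOH and analysed by LCMS for reduction products.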

[2] = Substrate activity at recombinant Haemophilus influenzae Chloramphenicol nitroreductase expressed in Escherichia coli assessed as 4-aminoether formation at 1 mM measured after 24 hrs at pH 8 under 37 degC by LC-MS analysis; details: pH 8, 24 h, 1000 µM; in short: as §1
[3] = Substrate activity at recombinant Haemophilus influenzae Chloramphenicol nitroreductase expressed in Escherichia coli assessed as hydroxylamine formation at 1 mM measured after 24 hrs at pH 8 under 37 degC by LC-MS analysis; details: pH 8, 24 h, 1000 µM; in short: as §1
[4] = Substrate activity at recombinant Haemophilus influenzae Chloramphenicol nitroreductase expressed in Escherichia coli at 150 uM measured at 30 sec interval for 60 mins in presence of NADPH at pH 8; details: pH 8, 1 h
In short: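 Each nitro compound at 150 µM in 50 mM Tris-HCl pH 8.0 with 1.0 mM NADPH. Started with 1 µM CNR and read at 340 nm (NADPH) every 30 s for 60 min. Initial rates were taken from the first 5 min and expressed as % of the chloramphenicol rate.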

[5] = Substrate activity at recombinant Haemophilus influenzae Chloramphenicol nitroreductase expressed in Escherichia coli at 150 uM measured at 30 sec interval for 60 mins in presence of NADPH at 50 degC; details: 1 h
[6] = tested on: Chloramphenicol nitroreductase; test: Substrate activity at recombinant Haemophilus influenzae Chloramphenicol nitroreductase expressed in Escherichia coli assessed as Km measured at 30 sec interval for 30 mins in presence of NADPH at 37 degC by Michaelis-Menton plot analysis
In short: (§2)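 Chloramphenicol varied 0–2500 µM (0, 1, 5, 10, 50, 100, 250, 500, 2500) with 0.4 µM CNR, 750 µM NADPH, 50 mM Tris-HCl pH 8.0, at 37 or 50 °C. NADPH consumption was followed at 340 nm every 30 s for 30 min. Initial rates came from the first 2–5 min, fitted to Michaelis–Menten for kcat and Km.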

[7] = tested on: Chloramphenicol nitroreductase; test: Substrate activity at recombinant Haemophilus influenzae Chloramphenicol nitroreductase expressed in Escherichia coli assessed as Km measured at 30 sec interval for 30 mins in presence of NADPH at 50 degC by Michaelis-Menton plot analysis; in short: as §2
[8] = Substrate activity at recombinant Haemophilus influenzae Chloramphenicol nitroreductase expressed in Escherichia coli assessed as Kcat measured at 30 sec interval for 30 mins in presence of NADPH at 37 degC by Michaelis-Menton plot analysis; details: 0.5 h; in short: as §2
[9] = Substrate activity at recombinant Haemophilus influenzae Chloramphenicol nitroreductase expressed in Escherichia coli assessed as Kcat measured at 30 sec interval for 30 mins in presence of NADPH at 50 degC by Michaelis-Menton plot analysis; details: 0.5 h; in short: as §2
[10] = Substrate activity at recombinant Haemophilus influenzae Chloramphenicol nitroreductase expressed in Escherichia coli assessed as ratio Kcat to Km measured at 30 sec interval for 30 mins in presence of NADPH at 37 degC by Michaelis-Menton plot analysis; details: 0.5 h; in short: as §2
[11] = Substrate activity at recombinant Haemophilus influenzae Chloramphenicol nitroreductase expressed in Escherichia coli assessed as ratio of Kcat to Km measured at 30 sec interval for 30 mins in presence of NADPH at 50 degC by Michaelis-Menton plot analysis; details: 0.5 h; in short: as §2

Activity [1]: Active
Compound: O=C(OCc1ccc([N+](=O)[O-])cc1)c1ccc(Cl)cc1

Activity [2]: Active | Activity [3]: Active
Compound: O=[N+]([O-])c1ccc(COCc2ccc(Br)cc2)cc1

Activity [1]: Active
Compound: O=C(OCc1ccc([N+](=O)[O-])cc1)c1ccc(Cl)cc1F

Activity [4]: Active | Activity [5]: Active | Km at 0.5 h [6]: 273 µM | Km at 0.5 h [7]: 191 µM | Kcat [8]: 61 s⁻¹ | Kcat [9]: 65 s⁻¹ | Kcat/Km [10]: 220000 M⁻¹ s⁻¹ | Kcat/Km [11]: 340000 M⁻¹ s⁻¹
Compound: O=C(N[C@H](CO)[C@H](O)c1ccc([N+](=O)[O-])cc1)C(Cl)Cl [CHLORAMPHENICOL]
